Structures are written as SMILES. Activity calls are given as the source filed them. The rule behind the calls is not given here.

In experiment [1] the target is Discoidin domain-containing receptor 2 (Homo sapiens) (UniProt Q16832). Put plainly: Inhibition of DDR2 (unknown origin) at 1 uM by Ambit Kinomescan binding assay relative to control; values are per cent of control.
The target of experiment [2] is Serine/threonine-protein kinase MARK1 (Homo sapiens) (UniProt Q9P0L2). Put plainly: Inhibition of MARK1 Lys2 labeling site in human A-375 cells at 0.05 uM by KiNativ Profiling analysis relative to control. The format is cell-based.
For experiment [3], the target named is T1, Serine/threonine-protein kinase D1 (Homo sapiens) (UniProt Q15139).
T1 sequence (whole entry): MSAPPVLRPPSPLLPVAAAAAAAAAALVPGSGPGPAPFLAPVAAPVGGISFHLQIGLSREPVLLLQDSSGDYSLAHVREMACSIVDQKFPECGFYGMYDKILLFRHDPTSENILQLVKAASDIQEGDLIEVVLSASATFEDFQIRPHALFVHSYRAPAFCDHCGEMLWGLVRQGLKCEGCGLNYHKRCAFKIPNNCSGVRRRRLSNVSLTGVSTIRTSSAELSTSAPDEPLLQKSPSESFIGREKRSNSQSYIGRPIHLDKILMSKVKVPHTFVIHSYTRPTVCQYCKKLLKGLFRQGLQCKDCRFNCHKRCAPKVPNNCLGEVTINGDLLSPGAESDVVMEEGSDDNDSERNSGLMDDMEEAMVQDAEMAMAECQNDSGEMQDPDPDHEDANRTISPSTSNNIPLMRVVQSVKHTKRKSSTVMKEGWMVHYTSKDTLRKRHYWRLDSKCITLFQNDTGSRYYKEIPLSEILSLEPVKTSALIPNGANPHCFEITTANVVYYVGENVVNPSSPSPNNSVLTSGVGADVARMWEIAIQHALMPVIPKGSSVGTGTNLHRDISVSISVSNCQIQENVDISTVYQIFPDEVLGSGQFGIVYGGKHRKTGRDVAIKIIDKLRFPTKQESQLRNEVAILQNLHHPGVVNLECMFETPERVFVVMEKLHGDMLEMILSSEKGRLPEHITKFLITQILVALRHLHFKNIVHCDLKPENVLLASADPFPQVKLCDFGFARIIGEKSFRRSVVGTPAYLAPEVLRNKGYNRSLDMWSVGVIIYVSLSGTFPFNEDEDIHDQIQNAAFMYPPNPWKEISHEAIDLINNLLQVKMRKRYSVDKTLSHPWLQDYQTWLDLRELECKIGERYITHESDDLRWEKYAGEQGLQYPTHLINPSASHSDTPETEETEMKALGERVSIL
In words: Inhibition of PRKD1 (unknown origin) at 1 uM by Ambit Kinomescan binding assay relative to control.

The target of experiment [4] is Serine/threonine-protein kinase MRCK alpha (Homo sapiens) (UniProt Q5VT25). In words: Inhibition of MRCKA (unknown origin) at 1 uM by Ambit Kinomescan binding assay relative to control.
Experiment [5] deals with Ribosomal protein S6 kinase alpha-4 (Homo sapiens) (UniProt O75676). Put plainly: Inhibition of MSK2 domain1 Lys2 labeling site in human A-375 cells at 5 uM by KiNativ Profiling analysis relative to control. The format is cell-based.
Experiment [6] concerns the target 5'-AMP-activated protein kinase catalytic subunit alpha-2 (Homo sapiens) (UniProt P54646). In words: Inhibition of AMPKa2 Lys1 labeling site in human A-375 cells at 0.5 uM by KiNativ Profiling analysis relative to control. In kind it is cell-based. Summed up:
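Live A375 melanoma cells were treated with compound at 5 or 0.5 μM, then lysed. The lysates were labeled with a lysine-reactive ATP or ADP-biotin probe. Kinase protection from probe labeling was measured by KiNativ.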

Experiment [7] has as its target Serine/threonine-protein kinase PLK1 (Homo sapiens) (UniProt P53350). Put plainly: Inhibition of PLK1 Lys2 labeling site in human A-375 cells at 0.5 uM by KiNativ Profiling analysis relative to control. The format is cell-based.
Experiment [8] concerns the target TRAF2 and NCK-interacting protein kinase (Homo sapiens) (UniProt Q9UKE5). In words: Inhibition of TNIK (unknown origin) at 10 uM by Ambit Kinomescan binding assay relative to control; values are per cent of control.
Experiment [9] addresses Cyclin-dependent kinase 11B (Homo sapiens) (UniProt P21127). Put plainly: Inhibition of CDK11 (unknown origin) at 10 uM by Ambit Kinomescan binding assay relative to control; values are per cent of control.
For experiment [10], the target named is Receptor tyrosine-protein kinase erbB-2 (Homo sapiens) (UniProt P04626). Put plainly: Inhibition of ERBB2 (unknown origin) at 10 uM by Ambit Kinomescan binding assay.
In experiment [11] the target is T2, Serine/threonine-protein kinase greatwall (Homo sapiens) (UniProt Q96GX5).
T2 sequence (whole entry): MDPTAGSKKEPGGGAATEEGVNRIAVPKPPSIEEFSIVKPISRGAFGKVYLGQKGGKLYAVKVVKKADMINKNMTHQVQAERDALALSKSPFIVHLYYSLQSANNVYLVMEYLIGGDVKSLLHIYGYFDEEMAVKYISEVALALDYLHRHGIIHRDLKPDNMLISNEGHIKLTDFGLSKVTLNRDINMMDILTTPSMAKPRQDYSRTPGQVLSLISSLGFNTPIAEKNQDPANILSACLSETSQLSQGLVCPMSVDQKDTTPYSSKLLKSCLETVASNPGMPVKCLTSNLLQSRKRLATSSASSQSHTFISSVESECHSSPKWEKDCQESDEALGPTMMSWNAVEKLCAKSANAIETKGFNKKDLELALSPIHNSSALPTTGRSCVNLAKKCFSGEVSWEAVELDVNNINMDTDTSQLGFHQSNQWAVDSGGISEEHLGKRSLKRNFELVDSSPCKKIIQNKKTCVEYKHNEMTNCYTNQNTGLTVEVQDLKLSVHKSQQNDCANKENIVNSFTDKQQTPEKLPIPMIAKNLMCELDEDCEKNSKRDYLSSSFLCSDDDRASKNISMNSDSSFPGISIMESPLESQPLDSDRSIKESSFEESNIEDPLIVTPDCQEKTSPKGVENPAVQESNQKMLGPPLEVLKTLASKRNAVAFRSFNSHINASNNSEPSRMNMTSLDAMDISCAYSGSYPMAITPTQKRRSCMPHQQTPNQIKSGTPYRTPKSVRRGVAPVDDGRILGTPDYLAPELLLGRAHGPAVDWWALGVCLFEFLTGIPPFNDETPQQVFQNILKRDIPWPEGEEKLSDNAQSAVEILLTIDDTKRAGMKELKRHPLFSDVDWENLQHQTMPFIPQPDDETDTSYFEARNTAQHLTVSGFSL
In words: Inhibition of MASTL ATP labeling site in human Huh-7 cells at 1 uM by KiNativ Profiling analysis relative to control. In kind it is cell-based.

Experiment [12] has as its target Rho-associated protein kinase 1 (Homo sapiens) (UniProt Q13464). Put plainly: Inhibition of ROCK1 Lys2 labeling site in human Huh-7 cell lysate at 1 uM by KiNativ Profiling analysis relative to control. In kind it is subcellular.
Experiment [13] concerns the target Serine/threonine-protein kinase Nek7 (Homo sapiens) (UniProt Q8TDX7). Put plainly: Inhibition of NEK7 Lys1 labeling site in human Huh-7 cells at 1 uM by KiNativ Profiling analysis relative to control. The format is cell-based.

Sequence of Serine/threonine-protein kinase MARK1 (Homo sapiens) (Q9P0L2 whole entry, looked up): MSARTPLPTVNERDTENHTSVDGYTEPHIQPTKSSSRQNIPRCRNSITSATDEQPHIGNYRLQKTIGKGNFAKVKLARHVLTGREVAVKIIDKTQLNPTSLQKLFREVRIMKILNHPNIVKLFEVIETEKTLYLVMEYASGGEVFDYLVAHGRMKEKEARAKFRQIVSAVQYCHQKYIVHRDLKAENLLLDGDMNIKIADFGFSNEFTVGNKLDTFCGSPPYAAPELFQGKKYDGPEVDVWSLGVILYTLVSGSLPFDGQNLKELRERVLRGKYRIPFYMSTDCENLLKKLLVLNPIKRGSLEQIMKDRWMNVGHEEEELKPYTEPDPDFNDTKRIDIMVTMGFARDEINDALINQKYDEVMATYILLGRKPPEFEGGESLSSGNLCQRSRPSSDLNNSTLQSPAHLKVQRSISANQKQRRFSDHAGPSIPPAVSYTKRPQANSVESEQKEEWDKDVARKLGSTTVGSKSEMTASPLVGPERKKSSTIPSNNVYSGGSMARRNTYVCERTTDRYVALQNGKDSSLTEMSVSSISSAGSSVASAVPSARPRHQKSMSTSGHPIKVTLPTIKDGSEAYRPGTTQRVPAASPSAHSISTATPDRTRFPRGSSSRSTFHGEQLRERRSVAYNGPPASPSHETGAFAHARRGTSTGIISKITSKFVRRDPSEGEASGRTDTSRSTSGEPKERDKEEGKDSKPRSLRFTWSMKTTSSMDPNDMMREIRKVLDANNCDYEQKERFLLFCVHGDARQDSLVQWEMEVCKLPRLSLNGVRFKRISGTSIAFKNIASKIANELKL
Sequence of Receptor tyrosine-protein kinase erbB-2 (Homo sapiens) (P04626 whole entry): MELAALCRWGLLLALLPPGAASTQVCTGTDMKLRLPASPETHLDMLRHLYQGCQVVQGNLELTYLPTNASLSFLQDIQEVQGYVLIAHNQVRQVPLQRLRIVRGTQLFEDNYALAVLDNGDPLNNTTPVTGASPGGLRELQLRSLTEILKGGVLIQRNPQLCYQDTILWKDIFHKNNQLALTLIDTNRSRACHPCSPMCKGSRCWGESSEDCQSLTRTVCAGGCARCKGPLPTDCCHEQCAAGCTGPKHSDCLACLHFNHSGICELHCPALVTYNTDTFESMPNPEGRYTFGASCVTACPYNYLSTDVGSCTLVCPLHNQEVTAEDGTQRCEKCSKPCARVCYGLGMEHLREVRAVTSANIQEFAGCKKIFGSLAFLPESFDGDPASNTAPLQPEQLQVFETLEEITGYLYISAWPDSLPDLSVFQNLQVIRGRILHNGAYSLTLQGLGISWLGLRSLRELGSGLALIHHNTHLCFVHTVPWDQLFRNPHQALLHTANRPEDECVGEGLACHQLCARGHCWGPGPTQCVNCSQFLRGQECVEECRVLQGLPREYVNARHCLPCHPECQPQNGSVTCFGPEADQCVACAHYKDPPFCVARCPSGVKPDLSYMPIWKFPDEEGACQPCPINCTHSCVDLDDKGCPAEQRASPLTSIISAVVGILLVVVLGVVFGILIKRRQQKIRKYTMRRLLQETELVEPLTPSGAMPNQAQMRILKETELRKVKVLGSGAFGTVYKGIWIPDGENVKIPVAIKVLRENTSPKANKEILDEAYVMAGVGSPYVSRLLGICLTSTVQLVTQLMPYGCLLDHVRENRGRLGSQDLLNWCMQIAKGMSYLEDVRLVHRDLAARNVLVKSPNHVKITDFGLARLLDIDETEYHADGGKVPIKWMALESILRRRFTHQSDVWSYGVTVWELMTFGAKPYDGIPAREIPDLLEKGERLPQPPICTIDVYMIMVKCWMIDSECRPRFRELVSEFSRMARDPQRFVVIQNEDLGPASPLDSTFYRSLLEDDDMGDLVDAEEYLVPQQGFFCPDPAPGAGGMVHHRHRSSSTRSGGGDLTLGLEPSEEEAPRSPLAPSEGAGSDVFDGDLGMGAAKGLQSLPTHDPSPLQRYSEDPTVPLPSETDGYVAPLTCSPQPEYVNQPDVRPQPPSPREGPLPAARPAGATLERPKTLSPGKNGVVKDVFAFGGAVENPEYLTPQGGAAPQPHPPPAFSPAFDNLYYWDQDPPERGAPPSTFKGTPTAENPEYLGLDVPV
Sequence of Cyclin-dependent kinase 11B (Homo sapiens) (P21127 whole entry): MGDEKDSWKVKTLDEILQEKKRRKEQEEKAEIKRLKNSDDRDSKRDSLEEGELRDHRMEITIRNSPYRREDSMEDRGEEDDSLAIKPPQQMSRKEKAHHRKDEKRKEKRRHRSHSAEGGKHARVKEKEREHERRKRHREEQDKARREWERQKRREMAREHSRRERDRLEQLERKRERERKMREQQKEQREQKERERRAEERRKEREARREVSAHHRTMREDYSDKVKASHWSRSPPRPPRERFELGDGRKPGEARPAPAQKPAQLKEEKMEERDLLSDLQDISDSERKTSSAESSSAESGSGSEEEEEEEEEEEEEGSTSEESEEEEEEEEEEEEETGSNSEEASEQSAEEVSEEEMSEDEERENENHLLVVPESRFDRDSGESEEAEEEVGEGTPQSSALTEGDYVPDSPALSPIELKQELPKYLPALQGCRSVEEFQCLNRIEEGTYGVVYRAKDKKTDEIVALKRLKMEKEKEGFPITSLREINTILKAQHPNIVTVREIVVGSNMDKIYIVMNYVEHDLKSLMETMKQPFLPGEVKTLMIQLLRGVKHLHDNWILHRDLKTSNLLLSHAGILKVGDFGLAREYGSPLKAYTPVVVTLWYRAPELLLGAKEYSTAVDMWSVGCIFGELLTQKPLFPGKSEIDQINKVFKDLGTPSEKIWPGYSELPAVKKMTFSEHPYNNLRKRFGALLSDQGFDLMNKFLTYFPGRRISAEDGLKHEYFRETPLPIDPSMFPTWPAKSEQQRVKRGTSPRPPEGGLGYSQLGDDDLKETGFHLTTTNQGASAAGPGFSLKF
Sequence of Serine/threonine-protein kinase MRCK alpha (Homo sapiens) (Q5VT25 whole entry, the tested form may be a part): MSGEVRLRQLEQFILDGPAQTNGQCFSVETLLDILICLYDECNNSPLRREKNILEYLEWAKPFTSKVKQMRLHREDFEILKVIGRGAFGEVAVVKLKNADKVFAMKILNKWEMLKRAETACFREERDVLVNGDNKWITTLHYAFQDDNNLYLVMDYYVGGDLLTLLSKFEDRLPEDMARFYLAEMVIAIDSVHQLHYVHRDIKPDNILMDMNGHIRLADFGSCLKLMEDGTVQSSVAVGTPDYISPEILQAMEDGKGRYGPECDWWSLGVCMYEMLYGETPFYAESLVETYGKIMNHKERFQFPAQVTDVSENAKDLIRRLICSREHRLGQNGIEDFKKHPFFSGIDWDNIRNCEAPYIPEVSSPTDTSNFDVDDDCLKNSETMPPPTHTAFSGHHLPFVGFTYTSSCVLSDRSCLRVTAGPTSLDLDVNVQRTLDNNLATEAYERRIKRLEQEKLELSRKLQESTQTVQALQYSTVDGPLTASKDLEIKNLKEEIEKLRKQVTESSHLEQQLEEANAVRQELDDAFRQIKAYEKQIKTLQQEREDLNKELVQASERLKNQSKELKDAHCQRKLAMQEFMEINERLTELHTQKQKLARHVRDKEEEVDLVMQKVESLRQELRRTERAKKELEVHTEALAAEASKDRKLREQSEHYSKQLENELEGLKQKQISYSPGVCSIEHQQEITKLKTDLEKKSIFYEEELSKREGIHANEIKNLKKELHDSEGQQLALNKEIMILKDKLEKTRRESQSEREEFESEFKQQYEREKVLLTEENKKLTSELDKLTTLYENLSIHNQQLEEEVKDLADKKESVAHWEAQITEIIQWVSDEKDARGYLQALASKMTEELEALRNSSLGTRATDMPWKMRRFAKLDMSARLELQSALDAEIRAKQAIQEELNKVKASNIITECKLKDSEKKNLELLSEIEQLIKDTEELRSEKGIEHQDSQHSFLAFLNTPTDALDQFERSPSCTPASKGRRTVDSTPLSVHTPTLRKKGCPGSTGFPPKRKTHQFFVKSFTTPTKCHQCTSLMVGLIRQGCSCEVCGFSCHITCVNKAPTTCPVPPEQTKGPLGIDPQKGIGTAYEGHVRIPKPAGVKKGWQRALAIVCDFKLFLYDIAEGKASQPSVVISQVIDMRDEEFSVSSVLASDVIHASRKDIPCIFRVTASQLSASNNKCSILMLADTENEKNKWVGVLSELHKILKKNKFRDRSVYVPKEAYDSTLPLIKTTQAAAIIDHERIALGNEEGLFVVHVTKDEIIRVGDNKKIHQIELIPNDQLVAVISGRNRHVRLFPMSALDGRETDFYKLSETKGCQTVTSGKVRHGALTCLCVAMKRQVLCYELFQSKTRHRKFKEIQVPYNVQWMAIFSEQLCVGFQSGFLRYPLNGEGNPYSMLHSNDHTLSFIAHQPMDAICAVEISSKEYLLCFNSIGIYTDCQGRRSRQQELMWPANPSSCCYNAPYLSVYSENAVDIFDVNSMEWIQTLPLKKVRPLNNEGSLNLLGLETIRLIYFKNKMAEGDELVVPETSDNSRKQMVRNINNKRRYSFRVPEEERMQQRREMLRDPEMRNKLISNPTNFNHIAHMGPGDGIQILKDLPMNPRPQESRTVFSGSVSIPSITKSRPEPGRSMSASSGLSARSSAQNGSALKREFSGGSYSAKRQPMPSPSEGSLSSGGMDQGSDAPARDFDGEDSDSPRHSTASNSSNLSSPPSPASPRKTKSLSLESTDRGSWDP
Sequence of Serine/threonine-protein kinase Nek7 (Homo sapiens) (Q8TDX7 whole entry, looked up): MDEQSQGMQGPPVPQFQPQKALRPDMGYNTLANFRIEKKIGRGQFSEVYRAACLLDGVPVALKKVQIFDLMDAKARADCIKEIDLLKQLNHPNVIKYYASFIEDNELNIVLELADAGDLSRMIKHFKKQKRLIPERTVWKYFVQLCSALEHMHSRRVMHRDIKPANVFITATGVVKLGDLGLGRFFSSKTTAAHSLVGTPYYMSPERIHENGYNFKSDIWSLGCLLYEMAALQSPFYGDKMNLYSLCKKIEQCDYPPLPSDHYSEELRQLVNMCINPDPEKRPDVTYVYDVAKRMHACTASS

In experiment [1], `CCN1CCN(Cc2ccc(NC(=O)c3ccc(C)c(/C=C/c4cnc5[nH]ccc5c4OC)c3)cc2C(F)(F)F)CC1` yielded a residual activity of 0.2%. Moreover, the inhibition was determined as 17.5% in [2]; 100% in experiment [3]; 79% in experiment [4]; 9% in experiment [5]; 20.3% in [6]; 13.2% in experiment [7].

In [8], `CCN1CCN(Cc2ccc(NC(=O)c3ccc(C)c(Oc4ccnc5[nH]ccc45)c3)cc2C(F)(F)F)CC1` yielded a residual activity of 8.2%. In experiment [9], this compound gave a % of control of 0.1%. The inhibition entry in [10] is “inactive”. The same compound displayed an inhibition in [11] of 3.6%.

Turning to `CNc1cc(Oc2cc(C(=O)Nc3cc(N4CCN(C)CC4)cc(C(F)(F)F)c3)ccc2C)ncn1`, the inhibition in experiment [12] came to 2.7%; in experiment [13], 7.6%.

For the origin of these results see ChEMBL document CHEMBL5696442, “Discovery of type II inhibitors of TGFβ-activated kinase 1 (TAK1) and mitogen-activated protein kinase kinase kinase kinase 2 (MAP4K2)” (J Med Chem, 2015).
